Test results reported in ChEMBL document CHEMBL3779876, “Synthesis and biological evaluation of novel 2,3-dihydrochromeno[3,4-d]imidazol-4(1H)-one derivatives as potent anticancer cell proliferation and migration agents” (Eur J Med Chem, 2016).

Experiments:
[1] = Growth inhibition of human HCT116 cells assessed as cell viability after 72 hrs by MTT assay; type: functional, cell-based; details: HCT-116, 72 h
Outline: (§1)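 Cells were grown in DMEM or RPMI with 10% FBS and 1% penicillin/streptomycin at 37 °C, 5% CO2. They were seeded at 2000–3000 cells, rested 24 h, then exposed to a range of concentrations for 72 h. MTT (5 mg/mL stock) was added for 2–4 h at 37 °C and formazan dissolved in DMSO. A570 was read and IC50 calculated; triplicate wells, three separate experiments.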

[2] = Growth inhibition of human PC3 cells assessed as cell viability after 72 hrs by MTT assay; type: functional, cell-based; details: PC-3, 72 h; outline: as §1
[3] = Growth inhibition of human U87MG cells assessed as cell viability after 72 hrs by MTT assay; type: functional, cell-based, U-87MG ATCC; details: U-87 MG; outline: as §1

Cc1ccccc1-n1c(=O)[nH]c2c(=O)oc3ccc(-c4cnc5ccccc5c4)cc3c21
IC50 [1]: > 40 µM
IC50 [2]: > 40 µM
IC50 [3]: > 40 µM

Cc1ccccc1-n1c(=O)[nH]c2c(=O)oc3ccc(-c4cccnc4)cc3c21
IC50 [1]: > 40 µM
IC50 [2]: > 40 µM
IC50 [3]: > 40 µM

N#CCc1ccc(-n2c(=O)[nH]c3c(=O)oc4ccc(-c5ccccc5)cc4c32)cc1
IC50 [1]: > 40 µM
IC50 [2]: 35.3 µM
IC50 [3]: 31.4 µM

CC(C)(C#N)c1ccc(-n2c(=O)[nH]c3c(=O)oc4ccc(-c5cnc6ccccc6c5)cc4c32)cc1
IC50 [1]: 20.4 µM
IC50 [2]: 19.8 µM
IC50 [3]: 33.4 µM

O=c1oc2ccc(-c3cnc4ccccc4c3)cc2c2c1[nH]c(=O)n2-c1ccccc1
IC50 [1]: 31.5 µM
IC50 [2]: 34 µM
IC50 [3]: 35.6 µM

CS(=O)(=O)c1ccc(-c2ccc3oc(=O)c4[nH]c(=O)n(-c5ccc(CC#N)cc5)c4c3c2)cc1
IC50 [2]: 29.6 µM
IC50 [3]: 39.7 µM

N#CCc1ccc(-n2c(=O)[nH]c3c(=O)oc4ccc(-c5cnc6ccccc6c5)cc4c32)cc1
IC50 [1]: 28.4 µM
IC50 [2]: 30.2 µM
IC50 [3]: 34.9 µM

O=c1oc2ccc(-c3cccc(NS(=O)(=O)c4ccc(F)cc4)c3)cc2c2c1[nH]c(=O)n2-c1ccccc1
IC50 [1]: > 40 µM
IC50 [2]: > 40 µM
IC50 [3]: > 40 µM

N#CCc1ccc(-n2c(=O)[nH]c3c(=O)oc4ccc(-c5ccncc5)cc4c32)cc1
IC50 [1]: 37.2 µM
IC50 [2]: 37.1 µM
IC50 [3]: 36.4 µM

N#CCc1ccc(-n2c(=O)[nH]c3c(=O)oc4ccc(-c5cccc(N)c5)cc4c32)cc1
IC50 [2]: 36.5 µM
IC50 [3]: > 40 µM

O=c1oc2ccc(-c3ccccc3)cc2c2c1[nH]c(=O)n2-c1ccccc1
IC50 [2]: > 40 µM
IC50 [3]: > 40 µM

N#CCc1ccc(-n2c(=O)[nH]c3c(=O)oc4ccc(-c5ccc(O)cc5)cc4c32)cc1
IC50 [1]: 30.1 µM
IC50 [2]: 30.6 µM
IC50 [3]: 29.6 µM

O=c1oc2ccc(-c3ccc(O)cc3)cc2c2c1[nH]c(=O)n2-c1ccccc1
IC50 [3]: > 40 µM
